Results of several laboratories.
Protocols differ between the studies behind these lines.
Target: Ankyrin repeat and protein kinase domain-containing protein 1 (ANKK1, Homo sapiens, UniProt Q8NFD2)
One construct used (Q8NFD2 1-765): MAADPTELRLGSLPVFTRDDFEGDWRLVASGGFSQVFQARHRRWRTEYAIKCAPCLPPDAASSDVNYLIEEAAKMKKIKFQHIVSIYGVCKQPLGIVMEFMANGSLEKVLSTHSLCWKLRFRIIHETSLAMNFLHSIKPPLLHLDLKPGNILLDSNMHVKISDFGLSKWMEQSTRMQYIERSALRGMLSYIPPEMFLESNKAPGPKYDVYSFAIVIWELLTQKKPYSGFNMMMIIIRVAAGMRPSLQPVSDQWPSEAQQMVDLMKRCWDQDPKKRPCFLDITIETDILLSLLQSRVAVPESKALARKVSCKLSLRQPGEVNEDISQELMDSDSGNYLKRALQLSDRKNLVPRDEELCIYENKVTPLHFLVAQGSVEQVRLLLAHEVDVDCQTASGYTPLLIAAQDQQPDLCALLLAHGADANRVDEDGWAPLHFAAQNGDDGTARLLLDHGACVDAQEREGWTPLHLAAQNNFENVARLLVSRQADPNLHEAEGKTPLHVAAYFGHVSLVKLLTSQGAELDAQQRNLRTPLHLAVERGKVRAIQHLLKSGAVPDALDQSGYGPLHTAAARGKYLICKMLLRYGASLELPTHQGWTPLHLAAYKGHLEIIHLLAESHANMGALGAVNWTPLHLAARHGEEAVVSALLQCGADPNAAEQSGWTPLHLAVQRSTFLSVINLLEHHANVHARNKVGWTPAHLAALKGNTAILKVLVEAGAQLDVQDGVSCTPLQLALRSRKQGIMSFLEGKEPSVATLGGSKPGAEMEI

The remaining binding of `C[C@@H](c1ccc(-n2cnc3c(N)ncnc32)cc1)N1CCc2nn(C)c(Cc3ccccc3)c2C1=O` is reported as 85% (binding, competition with immobilised ligand; 0.1 µM).
`Cc1cnc(Nc2ccc(C(=O)N3CCC(N4CCCC4)CC3)cc2)nc1-c1cc2ccccc2s1` has a remaining binding of 62% (binding, competition with immobilised ligand; 1 µM).
`COc1cnc(Nc2cccc(S(N)(=O)=O)c2)nc1N1CCN(c2ccccc2)C(=O)C1` has a remaining binding of 82% (binding, competition with immobilised ligand; 1 µM).
With `CO[C@@H](C)c1c(Nc2ccc([C@@H](N(C)C(=O)C3CCS(=O)(=O)CC3)C(F)(F)F)cc2)cnc2cc(Cl)nn12` the remaining binding was 100% (cell-free assay, competition with immobilised ligand; 1 µM).
`COc1ncc2cc3ccccc3nc2c1C#N` gave a remaining binding of 100% (cell-free assay, competition with immobilised ligand; 5 µM).
The remaining binding of `c1ccc(N2CCN(Cc3nc4ccccc4[nH]3)CC2)nc1` is reported as 100% (binding, competition with immobilised ligand; 1 µM).
`Nc1ncc2c(n1)-c1c([nH]c3ccc(C#CC4CC4)cc13)CCCC2` gave a remaining binding of 85% (binding, competition with immobilised ligand; 1 µM).
For `CN(C)c1ncc(F)c(-c2cnn3ncccc23)n1`, the remaining binding was 69% (binding; 1 µM).
`CC1=C(C#N)C(c2ccc3c(c2)c(NC(=O)c2ccccc2C)nn3C)C(C#N)=C(C)N1` gave a remaining binding of 92% (cell-free assay, competition with immobilised ligand; 1 µM).
`O=C(c1ccc(Nc2ncc(Cl)c(-c3ccc(Cl)s3)n2)cc1)N1CCC(N2CCCC2)CC1` has a remaining binding of 61% (binding, competition with immobilised ligand; 1 µM).
`C[C@H]1CCN(c2nccc(-c3cnn4ncccc34)n2)C1` has a remaining binding of 83% (binding; 1 µM).
`N#Cc1ccc(Nc2ccc3[nH]c(=O)[nH]c3c2)c(Cl)c1` gave a remaining binding of 100% (cell-free assay, competition with immobilised ligand; 1 µM).
With `O=C(c1ccc(Nc2ncc(Cl)c(-c3cc4ccccc4s3)n2)cc1)N1CCC(N2CCCC2)CC1` the remaining binding was 62% (binding, competition with immobilised ligand; 1 µM).
`O=C(N1CCS(=O)(=O)CC1)N1C[C@H](c2ccc(OC(F)(F)F)cc2)C[C@H](c2nc(C3CC3)no2)C1` gave a remaining binding of 100% (cell-free assay, competition with immobilised ligand; 1 µM).
`COc1ccnn2ncc(-c3ccnc(N(C)C)n3)c12` gave a remaining binding of 78% (binding; 1 µM).
For `C=CC(=O)N1CCC(C(=O)NCC(=O)N2CCN(c3nc(-c4cnc(N)nc4C(F)F)nc(N4CCOCC4)n3)CC2)CC1`, the remaining binding was 100% (binding, competition with immobilised ligand; 1 µM).
The remaining binding of `Cc1cnn2ncc(-c3ccnc(N(C)C)n3)c2c1` is reported as 100% (binding; 1 µM).
For `O=c1nc(-c2ccccn2)sc2ccccc12`, the remaining binding was 100% (binding, competition with immobilised ligand; 1 µM).
`CN(CCCC(F)(F)F)c1nccc(-c2cnn3ncccc23)n1` has a remaining binding of 95% (binding; 1 µM).
The remaining binding of `O=C(Nc1c[nH]nc1C(=O)NC1CCNCC1)c1cc(F)cc(F)c1` is reported as 100% (binding, competition with immobilised ligand; 1 µM).
